# Assay: Toxicity liver stage against HepG2, at 10uM
# Assay type: cell-based
# Design: test concentration 10 uM, cell line HepG2-A16-CD81EGFP
# Conditions: human, HepG2-A16-CD81EGFP cells; read-out: INHIBITION
# Summary of the method: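 Uninfected HepG2-A16-CD81EGFP cells, 3 × 10^3 per well, 1536-well, plated on prespotted compound at 10 μM final, parasite-free screening media added to match infected plates; puromycin 10 μM positive, DMSO 0.5% negative; run in parallel with 48 h PbLuc assay at 37 °C, 5% CO2; viability by CellTiter-Glo luminescence, normalized to controls.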
row,SMILES,cytotoxicity at 10 µM
1,Cc1ccccc1OCCCC(=O)N(C)CCC#N,2.33%
2,CNc1cc(N2CCCC2CNCc2ccc(C)o2)ncn1 (stereo unspecified),-2.69%
3,Cn1ccnc1-c1noc(NCc2ccc3c(c2)OCCO3)n1,-0.408%
4,CNC(=O)CN(C)c1cncc(OCC(C)C)n1,0.137%
5,CC(C)CCN1CCN(C(=O)c2c[nH]nn2)CC1,1.64%
6,Cc1nc(NC(=O)OC(C)(C)C)sc1C(N)=O,-14.4%
7,CC(=O)NCCNC(=O)Nc1ccc(C)cc1OCc1ccccc1,9.79%
8,CC(C)c1nc(C2CCCN2CCN2CCCCC2)no1 (stereo unspecified),-4.58%
9,Cc1cccc(-c2nc(C)nn2CN2CCN(c3ncccn3)CC2)c1,-6.45%
10,CN(C)C(=O)N1Cc2nnn(CC3CC3)c2C(COCC2CC2)C1 (stereo unspecified),8.26%
11,Cc1noc(C)c1CN1C[C@@H]2COC[C@@H](CC(=O)N3CCCO3)[C@@H]2C1,-68.3%
12,CCC(Nc1cccc(OC)c1)C(=O)NCc1ccc2[nH]c(=O)[nH]c2c1 (stereo unspecified),1.67%
13,CN(C)[C@@H]1C[C@@H](CO)N(C(=O)Nc2cccc(F)c2F)C1,-0.103%
14,Cc1nn(CCO)c(C)c1-c1cc(C(C)(C)C)nc(N)c1C#N,4.93%
15,CCOCCn1nc(C)cc1C(=O)N1CCCC[C@H](N(C)C)C1,-3.68%
16,COCCN1CCN(Cc2ccc3nsnc3c2)[C@H]2CS(=O)(=O)C[C@H]21,-5.94%
17,CSCC1CCCN(c2ncnc3oc(C)nc23)C1 (stereo unspecified),4.03%
18,O=C(c1cc(COc2ccc3c(c2)OCO3)[nH]n1)N1CCCC(O)C1 (stereo unspecified),-8.07%
19,CC(c1ccccc1)n1c(SCC(=O)O)nnc1-c1ccn[nH]1 (stereo unspecified),-0.0682%

row,SMILES,cytotoxicity at 10 µM
1,Cc1nc(C)n(CC(C)C(=O)N2CCC(NS(C)(=O)=O)CC2)n1 (stereo unspecified),-4.4%
2,NC(=O)NCC(=O)N1CCC(c2cc(-c3ccccc3Cl)n[nH]2)CC1,-0.208%
3,CCCOCCn1ncc(N2CCc3ccccc3C2)cc1=O,2.63%
4,Cc1ccc2c(c1)SCC(=O)N2Cc1noc(C2CC2)n1,7.4%
5,c1cc2c(cc1-c1noc3c1CN(C1CCSCC1)CC3)OCO2,5.51%
6,COCc1ncc(-c2nccn2CCn2cnnc2)cn1,4.6%
7,Cc1cn(CC(=O)Nc2cc(C(C)C)nn2C)cn1,5.44%
8,COc1ccccc1-n1c(CC(C)C)nnc1SCC(=O)O,-6.71%
9,CN1CCC(Cc2noc(-c3cccc(Oc4ncccn4)c3)n2)CC1,-5.21%
10,CC(NC(=O)CN(C)S(C)(=O)=O)c1ccc(F)cc1 (stereo unspecified),-4.36%
11,CCOc1ccc(C(=O)N(CCOC)Cc2c(C)nn(CC)c2C)o1,-2.99%
12,Cc1ccc(OCc2occc2C(=O)N2CCOC(C(=O)O)C2)cc1 (stereo unspecified),-2.14%
13,Cc1ccccc1CNc1nc(O)cc(C2CC(=O)N(C)C2)n1 (stereo unspecified),-0.336%
14,Cc1n[nH]c(C)c1C1COCCN1C(=O)c1cccc(F)c1F (stereo unspecified),-8.45%
15,CN(C)c1ccc(C(=O)N2CCN(Cc3cscn3)CC2)cn1,-4.57%
16,Cc1cnn(CC2CCCN2CC(=O)Nc2cc(C)no2)c1 (stereo unspecified),2.27%
17,Cn1ccc(CN2CCC(Cc3ccccc3)CC2)cc1=O,1.78%
18,Cc1nc2c(c(C)c1CC(=O)NCc1cccs1)c(=O)[nH]n2C,-34.2%
19,CCc1nc(C2CCCN(C(=O)NCCOC)C2)no1 (stereo unspecified),-0.775%

row,SMILES,cytotoxicity at 10 µM
1,O=C(c1ccccc1N1CCOCC1)N1CCCC1Cn1cccn1 (stereo unspecified),-7.44%
2,Cc1cc(NC(=O)CN2CCn3c(nnc3C(C)C)C2)on1,5.05%
3,c1cnc(-c2nc(CN3CCn4c(nnc4C4CC4)C3)cs2)nc1,-6.93%
4,CC(NC(=O)NCCNc1cnccn1)c1cccs1 (stereo unspecified),-3.79%
5,Cc1[nH]nc2ncc(C(=O)N3CCN(CC(C)C)CC3)cc12,-3.88%
6,O=C(c1cocn1)N1CCC2(CC1)CC(Oc1ccccn1)CO2 (stereo unspecified),9.34%
7,COC[C@@H]1CCC[C@@]12CN(Cc1ccco1)CCO2,2.03%
8,CS(=O)(=O)CC(=O)N1C[C@H]2CCC[C@@]2(COc2ccccn2)C1,-99.2%
9,CC(=O)N1CCCC2(CN(Cc3ccc(F)cc3)CCO2)C1 (stereo unspecified),0.283%
10,COc1ccc(CN2CC[C@@H]3CN(S(C)(=O)=O)CCO[C@@H]3C2)cc1,-1.55%
11,CS(=O)(=O)N1CCCC12CCN(Cc1nccs1)C2 (stereo unspecified),2.26%
12,O=C([C@H]1C[C@H]2OCC[C@H]2N(CCc2ccccc2)C1)N1CCCCO1,0.307%
13,c1ccc(OCc2n[nH]c3c2CN(Cc2cccs2)C3)nc1,8.25%
14,CCN1CC2(CCNCC2)COc2ccccc2S1(=O)=O,-3.06%
15,COCC1CN(S(=O)(=O)Cc2ccc(C)cc2)Cc2c1cnn2C (stereo unspecified),3.51%
16,Cc1ccccc1C(=O)N1CCO[C@H]2[C@H](OCCN(C)C)CC[C@@H]21,-2.95%
17,CN(C)CCNC(=O)[C@H]1C[C@H]2CN(C(=O)NCc3ccccc3)C[C@@H]1O2,1.96%
18,COc1ccc(C2=CN=C(C(F)(F)F)CC2N)cc1 (stereo unspecified),16.6%

# Source: ChEMBL document CHEMBL4513216, “Probing the Open Global Health Chemical Diversity Library for Multistage-Active Starting Points for Next-Generation Antimalarials” (ACS Infect Dis, 2020)
